What was measured:
NCI-H69 [1] = experiment: Cytotoxicity measured using the drug resistant, P-glycoprotein (Pgp) expressing human small cell lung carcinoma cell line H69/LX4; type: functional, cell-based
Summary of the method: (§1)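 H69/P (parental) or H69/LX4 (P-glycoprotein-overexpressing) human SCLC cells; compound added, then 5-6 days incubation; proliferation read with Alamar Blue.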

NCI-H69 [2] = experiment: Rf is the resistance factor and is the ratio of the IC50 on the resistant cell line over the IC50 on the parental H69/P cell line; type: functional, Homo sapiens
Summary of the method: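 Resistance factor computed as IC50 in H69/LX4 (Pgp-overexpressing) divided by IC50 in H69/P. Both IC50s come from a 5-6 day Alamar Blue proliferation assay.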

NCI-H69 [3] = experiment: Cytotoxicity measured using the H69 parental (H69/P) human small cell lung carcinoma cell line; type: functional, cell-based; summary of the method: as §1
COR-L23 [4] = experiment: Cytotoxicity measured using the COR-L23 parental (COR-L23/P) human non small cell lung carcinoma cell line; type: functional, cell-based
Summary of the method: (§2)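 COR-L23/P (parental) or COR-L23/R (MRP-overexpressing) human NSCLC cells; compound added, then 5-6 days incubation; proliferation read by sulforhodamine B staining.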

[5] = Rf is the resistance factor and is the ratio of the IC50 on the resistant cell line over the IC50 on the parental COR-L23/P cell line; conditions: human
Summary of the method: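 Resistance factor computed as IC50 in COR-L23/R (MRP-overexpressing) divided by IC50 in COR-L23/P. Both IC50s come from a 5-6 day sulforhodamine B proliferation assay.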

COR-L23 [6] = experiment: Cytotoxicity measured with the drug resistant human non small cell lung carcinoma cell line COR-L23 (COR-L23/R) which over expresses multidrug resistance associated with protein(MRP); type: functional, cell-based; summary of the method: as §2

SMILES	IC50 (NCI-H69 [1]) [nM]	Rf (NCI-H69 [2])	IC50 (NCI-H69 [3]) [nM]	IC50 (COR-L23 [4]) [nM]	Rf [5]	IC50 (COR-L23 [6]) [nM]
CN(C)CCCOc1cccc2c1ccc1nc3cccc(C(=O)NCCN(C)C)c3nc12	91	0.8	116			
CN(C)CCNC(=O)c1cccc2nc3ccc4ccccc4c3nc12	130	1.9		102	1.4	140
CN(C)CCNC(=O)c1cccc2nc3ccc4c(OCC#N)cccc4c3nc12	24	0.9	28			
COc1cccc2c1ccc1nc3cccc(C(=O)NC(CCO)CN(C)C)c3nc12 (stereo not drawn)	28	1.1	26			
COc1cc(C(=O)NCCN(C)C)c2nc3c(ccc4c(OC)cccc43)nc2c1	25	1.3	19			
COc1cccc2c1ccc1nc3cccc(C(=O)NCCN4CCCCC4)c3nc12	330	2.1	156			
COc1cccc2c1ccc1nc3cccc(C(=O)NCC(C)N(C)C)c3nc12 (stereo not drawn)	126	1.2	101			
COc1cccc2c1ccc1nc3cccc(C(=O)NCCN(C)C)c3nc12	49	1.4		14	1.4	20
COCCOc1cccc2c1ccc1nc3cccc(C(=O)NCCN(C)C)c3nc12	124	1.4	90			
CN(C)CCNC(=O)c1cccc2nc3ccc4c(N)cccc4c3nc12	193	1.7	111			
CC(=O)Nc1cccc2c1ccc1nc3cccc(C(=O)NCCN(C)C)c3nc12	> 5000	>10.7	468			
CN(C)CCNC(=O)c1cccc2nc3ccc4c(OCC(N)=O)cccc4c3nc12	328	3.7	89			
COc1cccc2c1ccc1nc3cccc(C(=O)NCCCN(C)C)c3nc12	597	1.3	470			
COc1ccc2c(ccc3nc4cccc(C(=O)NCCN(C)C)c4nc32)c1	185	1.3	141	68	1.2	79
COC(=O)C(CN(C)C)NC(=O)c1cccc2nc3ccc4c(OC)cccc4c3nc12 (stereo not drawn)	> 5000	>10	468			
COc1cccc2c1ccc1nc3cccc(C(=O)N[C@H](CO)CN(C)C)c3nc12	25	1.2	20			
CCOc1cccc2c1ccc1nc3cccc(C(=O)NCCN(C)C)c3nc12	182	3.7	49			
COc1cccc2c1ccc1nc3cc(Cl)cc(C(=O)NCCN(C)C)c3nc12	21	1	20			
CCNC(=O)Oc1cccc2c1ccc1nc3cccc(C(=O)NCCN(C)C)c3nc12	103	1.6	64			
CC(=O)Oc1cccc2c1ccc1nc3cccc(C(=O)NCCN(C)C)c3nc12	67	2.8	24			

SMILES	IC50 (NCI-H69 [1]) [nM]	Rf (NCI-H69 [2])	IC50 (NCI-H69 [3]) [nM]	IC50 (COR-L23 [4]) [nM]	Rf [5]	IC50 (COR-L23 [6]) [nM]
CN(C)CCNC(=O)c1cccc2nc3ccc4c(OCc5ccccc5)cccc4c3nc12	882	1.6	556			
CN(C)CCNC(=O)c1cccc2nc3ccc4c(C#N)cccc4c3nc12	147	1.5	101			
CN(C)CCNC(=O)c1cccc2nc3ccc4c(O)cccc4c3nc12	48	1.4	35	15	1.1	17
COc1cccc2c1ccc1nc3cccc(C(=O)NC(CO)CN(C)C)c3nc12 (stereo not drawn)	28	1.2	23			
COc1cccc2c1ccc1nc3cccc(C(=O)N[C@@H]4CCN(C)C4)c3nc12	128	1.6	79			
CNCCNC(=O)c1cccc2nc3ccc4c(OC)cccc4c3nc12	234	2.4	99			
COc1ccc2nc3ccc4c(OC)cccc4c3nc2c1C(=O)NCCN(C)C	3620	1.4	2640			
CN(C)CCNC(=O)c1cccc2nc3ccc4cc(O)ccc4c3nc12	193	1.8	109	67	1.4	96
COc1cccc2c1ccc1nc3cc(Br)cc(C(=O)NCCN(C)C)c3nc12	100	0.6	159			
CN(C)CCNC(=O)c1c(O)ccc2nc3ccc4c(O)cccc4c3nc12	25	1.3	19			
CN(C)CCNC(=O)c1cccc2nc3ccc4c(OCCCC#N)cccc4c3nc12	58	1.5	39			
CN(C)CCNC(=O)c1cccc2nc3ccc4ccc([N+](=O)[O-])cc4c3nc12	102	1.1	94			
CNc1ccc2nc3ccc4c(OC)cccc4c3nc2c1C(=O)NCCN(C)C	143	1.1	127			
CN(C)CCNC(=O)c1cccc2nc3ccc4c(F)cccc4c3nc12	78	0.7	111			
CN(C)CCNC(=O)c1cccc2nc3ccc4c([N+](=O)[O-])cccc4c3nc12	120	1.3	96	20	1.2	24
CN(C)CCNC(=O)c1cccc2nc3ccc4c(Br)cccc4c3nc12	171	2.2	77			
CN(C)CCNC(=O)c1cccc2nc3ccc4c(NS(C)(=O)=O)cccc4c3nc12	4990	2.3	2130			
Cc1cccc2c1ccc1nc3cccc(C(=O)NCCN(C)C)c3nc12	98	0.8	117			
COc1cccc2c1C(=O)c1c(O)c3c(c(O)c1C2=O)C[C@@](O)(C(=O)CO)C[C@@H]3O[C@H]1C[C@H](N)[C@H](O)[C@H](C)O1 [DOXORUBICIN]	3870	142		20.1		319
CC[C@@]1(O)C(=O)OCc2c1cc1n(c2=O)Cc2cc3c(CN(C)C)c(O)ccc3nc2-1 [TOPOTECAN]	62.9	3.9		13.2		20
